Columns and labels:
[1] = system: Canis familiaris; test: Tested for gastric antisecretory activity in dogs by intrapouch administration; format: functional; conditions: Canis lupus familiaris, Stomach
Method in brief: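 Adult female beagles (6–11 kg) with Pavlov pouches; after a 30-min basal collection, drug given into the pouch via Thomas cannula in pH 7.4 isoosmotic phosphate buffer with up to 20% ethanol. Fed 10–12 oz canned food 30 min later. Gastric juice collected at 30-min intervals for 4 h; acid output = volume × acidity. Percent reduction from control over 2–5 doses, 2–7 dogs/dose. ED50 by linear regression, 95% limits by Fieller's method.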

[2] = system: Rattus norvegicus; test: Tested for diarrheal side effects in rats by intragastric administration; format: functional; conditions: po
Method in brief: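 Adult male Charles River rats (210–230 g), individually housed, fasted 24 h with water ad libitum. Logarithmically graded prostaglandin doses given orally, N = 6–12 per group. Diarrhea scored all-or-none for 8 h after dosing. ED50 and 95% confidence intervals by logistic regression.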

Compound	ED50 [1]	ED50 [2]
COC(=O)CC/C=C\CC[C@H]1C(=O)C[C@@H](O)[C@@H]1/C=C/C[C@@](C)(O)/C=C/C1CC1	0.1 µg/kg	402 µg/kg
COC(=O)CC/C=C\CC[C@H]1C(=O)C[C@@H](O)[C@@H]1/C=C/C[C@@](C)(O)/C=C/C1(C)CC1	0.02 µg/kg	1340 µg/kg
COC(=O)CC/C=C\CC[C@H]1C(=O)C[C@@H](O)[C@@H]1/C=C/C[C@@](C)(O)/C=C/C1CCCC1	0.3 µg/kg	1950 µg/kg
COC(=O)CC/C=C\CC[C@H]1C(=O)C[C@@H](O)[C@@H]1/C=C/C[C@@](C)(O)C#CC1=CCCC1	2.8 µg/kg	> 3160 µg/kg
COC(=O)CC/C=C\CC[C@H]1C(=O)C[C@@H](O)[C@@H]1/C=C/C[C@@](C)(O)/C=C/C1CCC1	0.05 µg/kg	530 µg/kg
COC(=O)CC/C=C\CC[C@H]1C(=O)C[C@@H](O)[C@@H]1/C=C/CC(C)(O)CCC1=CCCC1 (stereo partly specified)	0.1 µg/kg	1180 µg/kg
COC(=O)CC/C=C\CC[C@H]1C(=O)C[C@@H](O)[C@@H]1/C=C/C[C@@](C)(O)/C=C/C1=CCCCC1	0.3 µg/kg	> 3160 µg/kg
COC(=O)CC/C=C\CC[C@H]1C(=O)C[C@@H](O)[C@@H]1/C=C/C[C@@](C)(O)/C=C/C1=CCCC1	0.02 µg/kg	> 3160 µg/kg
